Results from ChEMBL document CHEMBL3853326, “Proteolytically Stable Foldamer Mimics of Host-Defense Peptides with Protective Activities in a Murine Model of Bacterial Infection” (J Med Chem, 2016).
Values after ≈ are worked out from the molar mass of the structure shown. Active and inactive are the calls of the source.

Key:
[1] = Cytotoxicity against mouse RAW264.7 cells assessed as reduction in cell viability after 4 hrs by MTT assay; type: toxicity; conditions: read-out: LC50
Procedure, shortened: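 RAW 264.7 murine macrophages (2 × 10^5 cells per well) were incubated with increasing compound concentrations for 4 h. Viability was read by MTT assay. The dose causing 50% cell lethality was reported as mean ± SEM, n = 3.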

[2] = Plasma protein binding in CD1 mouse at 10 uM after 4 hrs by HPLC/MS/MS analysis; type: ADME, cell-free; conditions: read-out: PPB
Procedure, shortened: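 Binding was measured by equilibrium dialysis against CD-1 mouse plasma.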

[3] = Ratio of drug level in kidney cortex to muscle in BALB/c mouse at 100 ug/ml, iv after 4 hrs by high resolution beta radiometric imaging analysis; type: ADME, organism-based; conditions: in vivo
Procedure, shortened: (§1)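 BALB/c mice got 100 μg (5 μCi) tritiated compound iv in PBS. At 4, 30 and 48 h the mice were anaesthetised with halothane and frozen in isopentane/dry ice at −80 °C. Whole-body sagittal cryosections (20 μm, cut at −25 °C) were exposed 40 h on a β-imager. Counts per mm2 were read by image analysis, with a muscle-area detection threshold. Values are mean ± SD of 2–6 determinations.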

[4] = Ratio of drug level in liver to muscle in BALB/c mouse at 100 ug/ml, iv after 4 hrs by high resolution beta radiometric imaging analysis; type: ADME, organism-based; conditions: in vivo; procedure, shortened: as §1
[5] = Drug uptake in BALB/c mouse lungs at 20 ug/ml, administered intranasally up to 4 hrs by high resolution beta radiometric imaging analysis; type: ADME, Lung; conditions: in vivo, inhaled_or_intranasal
Procedure, shortened: (§2)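 BALB/c mice got 20 μg (5 μCi) tritiated compound intranasally. At 4, 30 and 48 h they were anaesthetised with halothane and frozen at −80 °C. Whole-body 20 μm sagittal cryosections were exposed 40 h on a high-resolution β-imager. Regional radioactivity was quantified as counts per mm2 per 40 h by image analysis.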

Bacillus anthracis [6] = assay: Time required for 50 % bactericidal activity against nonencapsulated Bacillus anthracis 9602PR at 10 ug/ml; type: functional
[7] = Stability assessed as chymotrypsin(unknown origin)-mediated compound degradation after 24 hrs by HPLC analysis; type: ADME; conditions: human
Bacillus anthracis [8] = assay: Time required for 95 % bactericidal activity against encapsulated Bacillus anthracis 9602P at 10 ug/ml; type: functional
Bacillus anthracis [9] = assay: Bactericidal activity against germinated spore form of Bacillus anthracis 9602P assessed as colony forming units after 30 mins; type: functional; conditions: 0.5 h
[10] = Drug uptake in BALB/c mouse liver at 100 ug/ml, iv after 4 to 48 hrs by high resolution beta radiometric imaging analysis; type: ADME, organism-based; conditions: in vivo; procedure, shortened: as §1
[11] = Selectivity ratio of LC50 for mouse RAW 264.7 cells to ratio of EC50 for germinating spore form of Bacillus anthracis 9602P; type: ADME; conditions: RAW264.7 cells, read-out: Selectivity Index
Bacillus anthracis [12] = assay: Bactericidal activity against nonencapsulated Bacillus anthracis 9602PR assessed as reduction in colony forming units after 30 mins; type: functional; conditions: 0.5 h
Bacillus anthracis [13] = assay: Bactericidal activity against Bacillus anthracis 9602P non-germinated spores assessed as colony forming units at 10 ug/ml incubated for 30 mins followed by heating for 30 mins (reference value: 5.28 +/- 0.02 CFU); type: functional
[14] = Drug uptake in BALB/c mouse kidney cortex at 20 ug/ml, administered intranasally after 4 to 48 hrs by high resolution beta radiometric imaging analysis relative to iv dosing; type: ADME, organism-based; conditions: in vivo, inhaled_or_intranasal; procedure, shortened: as §2
[15] = Tmax in BALB/c mouse at 100ug, iv as bolus administration by liquid scintillation counting; type: ADME, organism-based; conditions: in vivo
Procedure, shortened: (§3)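 Conscious BALB/c mice got one iv bolus of [3H]-labelled oligourea (0.5 × 10^6 cpm per 100 μg, 5.8 × 10−2 μmol) in PBS. Blood (10–20 μL) was drawn from the retro-orbital sinus at 0.6, 2, 3.5, 5.5, 8.7, 15 and 240 min and counted by liquid scintillation. PK was fitted by a two-compartment iv bolus model; n = 2 mice.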

[16] = Stability assessed as trypsin (unknown origin)-mediated compound degradation after 24 hrs by HPLC analysis; type: ADME; conditions: human
[17] = Drug excretion in BALB/c mouse urine at 20 ug/ml, administered intranasally after 6 hrs by high resolution beta radiometric imaging analysis; type: ADME; conditions: in vivo, inhaled_or_intranasal
[18] = Selectivity index, ratio of HD100 for sheep RBC to MIC for Staphylococcus aureus ATCC 25923
[19] = Selectivity index, ratio of HD100 for sheep RBC to MIC for Escherichia coli ATCC 25922
Bacillus anthracis [20] = assay: In vivo bactericidal activity against encapsulated Bacillus anthracis 9602P spores infected in mouse assessed as increase in time of survival at 20 ug/ml, administered intranasally for 15 mins to 48 hrs post infection measured for 15 days post dose; type: functional, organism-based
Bacillus anthracis [21] = assay: Time required for 50 % bactericidal activity against encapsulated Bacillus anthracis 9602P at 10 ug/ml; type: functional
[22] = Stability assessed as Streptomyces griseus pronase E-mediated compound degradation after 24 hrs by HPLC analysis; type: ADME
Bacillus anthracis [23] = assay: Bactericidal activity against encapsulated Bacillus anthracis 9602P assessed as reduction in colony forming units after 30 mins; type: functional; conditions: 0.5 h
[24] = Drug uptake in BALB/c mouse kidney at 100ug, iv through bolus administration after 30 hrs by RP-HPLC analysis; type: ADME, organism-based; conditions: in vivo
Procedure, shortened: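 Kidneys were taken 4 and 30 h after iv tritiated compound and homogenised in 1 N HCl. Homogenates were extracted with methanol/0.1% TFA (4:1), lyophilised 48 h and resuspended in water. Samples ran on C18 RP-HPLC with UV (224, 254 nm) and radioactivity detection. Elution was 10 min isocratic at 20% B, then 20–100% B over 15 min (B: acetonitrile, 0.1% TFA).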

Bacillus anthracis [25] = assay: Time required for 50 % bactericidal activity against germinating spore form of Bacillus anthracis 9602P at 10 ug/ml; type: functional
[26] = Terminal half life in BALB/c mouse at 100ug, iv as bolus administration by liquid scintillation counting; type: ADME, organism-based; conditions: in vivo; procedure, shortened: as §3
[27] = Primary phase half life in BALB/c mouse at 100ug, iv as bolus administration by liquid scintillation counting; type: ADME, organism-based; conditions: in vivo; procedure, shortened: as §3
[28] = Drug uptake in BALB/c mouse kidney cortex at 100 ug/ml, iv after 4 to 48 hrs by high resolution beta radiometric imaging analysis; type: ADME, organism-based; conditions: in vivo; procedure, shortened: as §1
[29] = Drug excretion in BALB/c mouse urinary bladder at 100ug, iv as bolus administration after 240 mins by liquid scintillation counting; type: ADME, organism-based; conditions: in vivo, 4 h; procedure, shortened: as §3
[30] = Drug uptake in BALB/c mouse nasopharyngeal duct at 20 ug/ml, administered intranasally at 4 hrs post dose by high resolution beta radiometric imaging analysis; type: ADME; conditions: in vivo, inhaled_or_intranasal; procedure, shortened: as §2
Bacillus anthracis [31] = assay: In vivo bactericidal activity against encapsulated Bacillus anthracis 9602P spores infected in mouse assessed as increase in time of survival at 20 ug/ml, sc administered for 15 mins to 48 hrs post infection measured for 15 days post dose; type: functional, organism-based
[32] = Stability assessed as chymotrypsin(unknown origin)-mediated compound degradation up to 3 mins by HPLC analysis; type: ADME; conditions: human, 0.05 h
[33] = Stability assessed as Streptomyces griseus pronase E-mediated compound degradation up to 3 mins by HPLC analysis; type: ADME; conditions: 0.05 h
[34] = Stability assessed as trypsin (unknown origin)-mediated compound degradation up to 3 mins by HPLC analysis; type: ADME; conditions: human, 0.05 h
Bacillus anthracis [35] = assay: Time required for 50 % bactericidal activity against nonencapsulated Bacillus anthracis 9602PR at 20 ug/ml; type: functional
Bacillus anthracis [36] = assay: Time required for 50 % bactericidal activity against germinating spore form of Bacillus anthracis 9602P at 20 ug/ml; type: functional
Bacillus anthracis [37] = assay: Time required for 50 % bactericidal activity against encapsulated Bacillus anthracis 9602P at 20 ug/ml; type: functional
[38] = Drug uptake in BALB/c mouse kidney deep medulla at 100 ug, iv after 4 hrs by avidin-peroxidase/HE staining based assay; type: ADME, organism-based; conditions: in vivo
Bacillus anthracis [39] = assay: Bactericidal activity against germinating spore form of Bacillus anthracis at 5 ug/ml; type: functional
[40] = Drug uptake in BALB/c mouse kupffer cells at 100 ug, iv after 4 hrs by avidin-peroxidase/HE staining based assay; type: ADME, organism-based; conditions: in vivo
[41] = Drug uptake in BALB/c mouse liver at 100 ug, iv after 4 hrs by avidin-peroxidase/HE staining based assay; type: ADME, organism-based; conditions: in vivo
[42] = Drug uptake in BALB/c mouse kidney cortex at 100 ug, iv after 4 hrs by avidin-peroxidase/HE staining based assay; type: ADME, organism-based; conditions: in vivo
[43] = Drug uptake in BALB/c mouse kidney deep medulla epithelial cells at 100 ug, iv after 4 hrs by avidin-peroxidase/HE staining based assay; type: ADME, organism-based, Epithelial cell; conditions: in vivo
[44] = Drug uptake in BALB/c mouse cortical convoluted tubule epithelial cells at 100 ug, iv after 4 hrs by avidin-peroxidase/HE staining based assay; type: ADME, organism-based, Epithelial cell; conditions: in vivo

CC(C)NC(=O)N[C@H](CNC(=O)N[C@@H](CCCCN)CNC(=O)N[C@H](CNC(=O)N[C@H](CNC(=O)N[C@@H](CCCCN)CNC(=O)N[C@H](CNC(=O)N[C@@H](CCCCN)CNC(=O)N[C@H](CCC(N)=O)C(C)C)Cc1c[nH]c2ccccc12)C(C)C)Cc1c[nH]c2ccccc12)C(C)C
CC50 at 4 h [1]: 31.1 µg/mL (≈ 22.4 µM)
fraction unbound at 4 h, 10 µM [2]: 0.01
Ratio [3]: 10
Ratio [4]: 10
Drug uptake [5]: Active
Time (Bacillus anthracis [6]): 35 s
Stability [7]: Stable
Time (Bacillus anthracis [8]): <2 min
EC50 (Bacillus anthracis [9]): 3.3 µg/mL (≈ 2.38 µM)
Drug uptake [10]: Active
selectivity ratio [11]: 9.5
EC50 (Bacillus anthracis [12]): 6 µg/mL (≈ 4.32 µM)
Activity (Bacillus anthracis [13]): 5.26 CFU
Drug uptake [14]: 70%
Tmax [15]: <= 2 min
Stability [16]: Stable
Drug excretion [17]: 2%
Selectivity Index [18]: 8
Selectivity Index [19]: 8
Activity (Bacillus anthracis [20]): Active
Time (Bacillus anthracis [21]): 30 s
Stability [22]: Stable
EC50 (Bacillus anthracis [23]): 3.25 µg/mL (≈ 2.34 µM)
Drug uptake [24]: 89%
Time (Bacillus anthracis [25]): 60 s
beta t1/2 [26]: 1.65 h
alphat1/2 [27]: 3 min
Drug uptake [28]: Active
Drug excretion [29]: 2%
Drug uptake [30]: Active
Activity (Bacillus anthracis [31]): Active

CC(C)[C@@H](CCC(N)=O)NC(=O)NC[C@H](CCCCN)NC(=O)NC[C@H](Cc1c[nH]c2ccccc12)NC(=O)NC[C@H](CCCCN)NC(=O)NC[C@@H](NC(=O)NC[C@H](Cc1c[nH]c2ccccc12)NC(=O)NC[C@H](CCCCN)NC(=O)NC[C@@H](NC(=O)NCCSCC(=O)NCCNC(=O)CSCCNC(=O)N[C@H](CNC(=O)N[C@@H](CCCCN)CNC(=O)N[C@H](CNC(=O)N[C@H](CNC(=O)N[C@@H](CCCCN)CNC(=O)N[C@H](CNC(=O)N[C@@H](CCCCN)CNC(=O)N[C@H](CCC(N)=O)C(C)C)Cc1c[nH]c2ccccc12)C(C)C)Cc1c[nH]c2ccccc12)C(C)C)C(C)C)C(C)C
EC50 (Bacillus anthracis [9]): 0.2 µg/mL (≈ 0.0678 µM)
Activity (Bacillus anthracis [20]): Active
EC50 (Bacillus anthracis [23]): 0.5 µg/mL (≈ 0.169 µM)
Activity (Bacillus anthracis [31]): Active

Ac-VKWVKWKV-NH2
Stability [32]: Unstable
Stability [33]: Unstable
Stability [34]: Unstable

CC(C)NC(=O)N[C@H](CNC(=O)N[C@@H](CCCCN)CNC(=O)N[C@H](CNC(=O)N[C@H](CCC(=O)N[C@@H](CCCCN)CNC(=O)N[C@H](CNC(=O)N[C@@H](CCCCN)CNC(=O)N[C@H](CCC(N)=O)C(C)C)Cc1c[nH]c2ccccc12)C(C)C)Cc1c[nH]c2ccccc12)C(C)C
Time (Bacillus anthracis [35]): 45 s
EC50 (Bacillus anthracis [9]): 10 µg/mL (≈ 7.21 µM)
EC50 (Bacillus anthracis [12]): 8.5 µg/mL (≈ 6.13 µM)
EC50 (Bacillus anthracis [23]): 7 µg/mL (≈ 5.05 µM)
Time (Bacillus anthracis [36]): 120 s
Time (Bacillus anthracis [37]): 75 s

CC(C)[C@@H](CNC(=O)N[C@@H](CCCCN)CNC(=O)N[C@H](CNC(=O)N[C@H](CNC(=O)N[C@@H](CCCCN)CNC(=O)N[C@H](CNC(=O)N[C@@H](CCCCN)CNC(=O)N[C@H](CCC(N)=O)C(C)C)Cc1c[nH]c2ccccc12)C(C)C)Cc1c[nH]c2ccccc12)NC(=O)CCCC[C@@H]1SC[C@@H]2NC(=O)N[C@@H]21
Drug uptake [38]: Active
Activity (Bacillus anthracis [39]): 64.8%
Drug uptake [40]: Active
Drug uptake [41]: Active
Drug uptake [42]: Active
Drug uptake [43]: Active
Drug uptake [44]: Active
